Source: PubChem BioAssay
rRNA inh HTS – selective bacterial rRNA inhibition in E. coli; AID 720706; hit rate 1.6% among 350,000; E. coli WT GFP vs humanized-ribosome RFP mutants, fluorescence, 24 h; active compounds read low; DMSO median 0, no signal -100; GFP signal change (wild-type ribosome), % (concentration not given with the values);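 active means significant combined selectivity score with lowered wild-type GFP, culture density cut under 30%, mutant RFP and density less affected; inactive means any of these conditions unmet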
FGF22 binding – binders of recombinant human FGF22 by thermal shift; Q9HCT0; SYPRO orange fluorescence; percent of sucrose octasulfate shift, DMSO zero; activity (Tm shift, normalised), % at 9.99 µM; hit rate 1.5% among 340,000;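 active means mean Tm shift, scaled 0 neutral to 100 positive control, at about 1.3% or above, every replicate too, limit read from the data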
Target sequence (Q9HCT0 whole entry, looked up): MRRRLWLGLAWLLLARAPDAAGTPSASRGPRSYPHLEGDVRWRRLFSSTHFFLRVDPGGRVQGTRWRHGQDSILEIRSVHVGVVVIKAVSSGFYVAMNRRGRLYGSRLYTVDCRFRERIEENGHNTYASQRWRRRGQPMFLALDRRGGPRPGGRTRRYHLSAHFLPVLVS
E-selectin induc – induces E-selectin expression in human endothelial cells | activation, % at 7.58 µM | hit rate 0.37% among 260,000 | HUVEC E-selectin immunofluorescence imaging; normalized: neutral wells 0, TNF-alpha wells 100;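 active means mean E-selectin-positive cell signal at least 10% of the positive control, reached in at least 60% of replicates, without over 20% cell loss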
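Read-out: % PE-positive cells | Test system: HUVEC | Doses: One compound dose added by pin transfer | Buffer or medium: EGM-2 over gelatin coat | Signal: Immunofluorescence imaging | Benchmarks: TNF-alpha, DMSO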
C2C12 statin – protects C2C12 myotubes from simvastatin toxicity; ATP luminescence, 48 h; scaled: DMSO 0, geranylgeraniol control 100; rescue of ATP level, % at 7.49 µM; hit rate 0.78% among 330,000;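 active means mean ATP rescue above about 67%, or every replicate alone reaching that limit, limit read from the data, passing the limit was not always enough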;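 further: myotubes were challenged with 10 µM simvastatin during compound exposure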
FN deposition inh – fibronectin deposition inhibition. AH1F fibroblasts, Alexa488-fibronectin deposition fluorescence, overnight. hit rate 0.086% among 350,000. inhibition, % at 12.6 µM. AID 743247;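 active means mean inhibition across replicates of 30% or more, regardless of how many single replicates reach that level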;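 further: positive control wells lacked labelled fibronectin entirely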
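material = AH1F fibroblast monolayer depositing Alexa488-labelled fibronectin into matrix | amount = 10000 AH1F cells/well | buffer or medium = DMEM plus 2% serum, read in PBS | incubation = 1 h cell adhesion before compound, then overnight fibronectin incubation | detection = fluorescence at 485 nm excitation, 525 nm emission | evaluation = percent inhibition as loss of matrix-bound fibronectin fluorescence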
SIRT5 block – blocks human SIRT5 desuccinylation of peptide. hit rate 1.1% among 330,000. inhibition, % at 15 µM. Q9NXA8. Purified SirT5, succinyl-peptide AMC, trypsin-coupled fluorescence. AID 652115; in the data active means inhibition above about 15%
Target sequence (Q9NXA8 whole entry, looked up): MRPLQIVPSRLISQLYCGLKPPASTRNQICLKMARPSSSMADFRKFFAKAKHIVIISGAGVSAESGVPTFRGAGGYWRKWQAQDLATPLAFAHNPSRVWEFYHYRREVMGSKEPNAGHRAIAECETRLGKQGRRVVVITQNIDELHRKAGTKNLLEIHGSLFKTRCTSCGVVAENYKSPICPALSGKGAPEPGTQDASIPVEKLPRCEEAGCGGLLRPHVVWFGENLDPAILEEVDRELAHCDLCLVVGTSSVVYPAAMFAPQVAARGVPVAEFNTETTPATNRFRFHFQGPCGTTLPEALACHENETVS
* marks the source's active call; other numbers are inactive results; . = no result shown. The list is not random: actives were taken first. Their share in the collection is about 4%.

SMILES	rRNA inh HTS	FGF22 binding	E-selectin induc	C2C12 statin	FN deposition inh	SIRT5 block
COC(=O)c1sccc1NC(=O)NC1CCCCC1	-1	0	1	0	2	-4
Cn1c(=O)n(C)c2cc([N+](=O)[O-])c(N3CCN(C(=O)c4ccccc4)CC3)cc21	.	.	.	6	-5	.
COc1ccc(C(=O)C(/C=N/O)=N/Nc2ccc(F)cc2)cc1	-26*	0	1	-80	2	0
COc1cccc(C2C(C#N)=C(N)Oc3cc(C)n(Cc4ccco4)c(=O)c32)c1 (centres undefined)	.	.	.	142*	.	.
COCC(=O)N(C)C[C@H]1Oc2cc(C3=CCCC3)ccc2S(=O)(=O)N([C@@H](C)CO)C[C@@H]1C	1	0	0	-2	.	-3
CC(C)C#Cc1ccc([C@@H]2[C@@H](CO)N3CCCCN(C(=O)Nc4ccccc4)C[C@@H]23)cc1	-54	0	0	.	.	5
COCC(=O)N(C)C[C@@H]1Oc2ncc(C3=CCCC3)cc2C(=O)N([C@H](C)CO)C[C@@H]1C	5	0	0	-12	.	-13
CC(C)(C)c1cc(CCC(=O)NCc2ccccn2)cc(C(C)(C)C)c1O	-7	0	100*	5	-5	-1
O=C1CCN(Cc2nc(-c3ccc(Cl)cc3)no2)CCN1	16	43*	1	6	5	-3
COc1ccc2c3c([nH]c2c1)[C@H](CO)N(C(=O)c1cccnc1)CC31CCN(Cc2ccccc2)CC1	3	0	0	.	.	3
O=C1C2CC=C(Cl)CC2C(=O)N1CCc1c[nH]c2ccccc12 (centres undefined)	-26*	.	.	-1	9	.
CNC[C@H]1Oc2c(NC(=O)C3CCCCC3)cccc2C(=O)N([C@H](C)CO)C[C@H]1C	1	0	0	-5	7	-4
CCOC(=O)N1CCN(C(=O)COc2cccc3c2CCN(Cc2cccc(C)c2)C3=O)CC1	-25*	0	0	3	-2	1
Cc1[nH]nc2c1/C(=N\O)CC(C)(C)C2	.	.	.	101*	.	.
Cc1ccc(S(=O)(=O)N(C)C[C@@H]2OCCCC[C@H](C)Oc3ccc(NC(=O)c4ccccc4)cc3C(=O)N([C@@H](C)CO)C[C@H]2C)cc1	0	0	.	.	0	1
Clc1ccccc1Cn1nnc(-c2ccccc2)n1	-6	42	.	.	-2	1
OCCN(CCO)c1ncnc2c1sc1nc(N3CCOCC3)c3c(c12)CCCC3	.	.	.	-17	18*	.
COC(=O)c1ccc(OCCOCCOc2cccc3ccc(C)nc23)cc1	.	0	0	.	1	-4
C[C@@H]1CCCCO[C@@H](CN(C)S(=O)(=O)c2cn(C)cn2)[C@@H](C)CN([C@H](C)CO)C(=O)c2cc(NS(=O)(=O)c3ccc(Cl)cc3)ccc2O1	1	0	0	.	-2	2
COc1ccc(C(=O)C2CCCN(C(=O)c3noc4c3CCCC4)C2)cc1F (centres undefined)	-25*	1	.	2	.	-2
COc1ccccc1C#Cc1ccc([C@H]2[C@@H](CO)N3CCCCN(C(=O)C4CCCC4)C[C@@H]23)cc1	.	-1	.	.	.	19*
O=S(=O)(NCc1ccc2c(c1)OCO2)c1ccc(F)c(F)c1	-3	0	.	-3	-8	3
OCCN(CCO)CC(O)CN(c1ccccc1)c1ccccc1 (centres undefined)	16	0	0	.	-1	-2
COc1cccc(-c2cn(CC[C@@H]3CC[C@H](NS(=O)(=O)Cc4ccccc4)[C@H](CO)O3)nn2)c1	-7	0	0	2	2	-7
CO[C@@H]1CN(C)C(=O)c2cc(NC(=O)c3cccc(F)c3)ccc2OC[C@H](C)N(C(C)=O)C[C@H]1C	3	.	0	4	-2	.
SMILES	rRNA inh HTS	FGF22 binding	E-selectin induc	C2C12 statin	FN deposition inh	SIRT5 block
O=C(CSc1nnc(-c2ccncc2)n1Cc1ccco1)c1ccc(Cl)cc1	-20*	.	.	1	.	-5
O=C(Nc1ccc(F)c(Cl)c1)Nc1cnccn1	2	44*	.	.	2	-2
CNC[C@H]1Oc2ccc(NC(=O)Nc3c(C)noc3C)cc2C(=O)N([C@H](C)CO)C[C@@H]1C	2	0	0	-26	7	6
Cc1cccc(NS(=O)(=O)c2ccc(S(=O)(=O)N3CCCC3)cc2)c1	-6	0	206*	11	0	-12
COc1ccccc1/C=C/C(=O)Nc1ccc(S(=O)(=O)Nc2cc(C)on2)cc1	-35*	0	0	-1	2	3
COc1cccc(-n2c(SCC(N)=O)nc3ccccc3c2=O)c1	12	0	.	.	.	-1
Cc1ccccc1-c1ccc2c(c1)O[C@H](CN(C)Cc1ccc(C(=O)O)cc1)[C@H](C)CN([C@@H](C)CO)S2(=O)=O	-4	0	0	1	-10	2
C[C@H]1CN([C@@H](C)CO)C(=O)c2cc(-c3ccc(C#N)cc3)cnc2O[C@@H]1CN(C)C(=O)Nc1ccc(C(F)(F)F)cc1	-17	0	0	-3	-6	19*
C[C@H](CO)N1C[C@H](C)[C@H](CN(C)Cc2ccncc2)Oc2ccc(NC(=O)Cn3cnnn3)cc2CC1=O	2	0	0	-22	.	1
CNC(=O)c1nnsc1S(=O)(=O)c1ccc(Cl)cc1	-50	43*	2	-31	.	-6
N#CCCN1CCN(Cn2c3ccccc3c3ccccc32)CC1	.	.	.	114*	.	.
O=C(Nc1ccc(N2CCOCC2)c(S(=O)(=O)Nc2cc(Cl)ccc2Cl)c1)c1cccnc1	-35*	1	0	9	13	3
C[C@H]1CN([C@@H](C)CO)C(=O)c2cc(NC(=O)Cn3cnnn3)ccc2O[C@@H]1CN(C)C(=O)NC1CCCCC1	4	0	.	22	9	2
COCC(=O)Nc1ccc2c(c1)C(=O)N(C)C[C@@H](OC)[C@H](C)CN(CCC(F)(F)F)[C@@H](C)CO2	0	0	0	13	11	0
CCC(=O)N(CC)C[C@H]1[C@H](c2ccc(-c3cccnc3)cc2)[C@@H](CO)N1C(C)=O	2	0	0	-1	.	2
Cc1noc(C)c1NC(=O)Nc1ccc2c(c1)CC(=O)N([C@H](C)CO)C[C@H](C)[C@H](CN(C)C(=O)Nc1ccccc1)O2	4	0	0	17	.	-1
CN1CCN(C(=O)CSc2nc3c(c(=O)n(C)c(=O)n3C)n2C)CC1	5	0	.	4	-2	-2
CC(C)C(=O)N(c1ccc2oc(=O)sc2c1)S(=O)(=O)c1ccccc1	18	0	.	106*	.	-2
Cc1ccc(C)c(-c2cc(C(=O)N/N=C/c3cccnc3)c3ccccc3n2)c1	-20*	0	.	0	-10	4
COc1cc2nc(N3CCN(C(=O)C4COc5ccccc5O4)CC3)nc(N)c2cc1OC (centres undefined)	.	0	61*	-5	-6	-12
Cc1cccc(NC(=O)c2cc(Cl)nc3ccccc23)c1	.	.	.	93*	3	.
CN(Cc1ccccc1)C(=O)CCN1C(=O)c2cccc([N+](=O)[O-])c2C1=O	9	43*	0	.	-6	.
CCOc1ccc(S(=O)(=O)NCCC(=O)OCC(=O)NC(=O)c2cccn2C)cc1	-1	44*	0	2	0	.
CCSC1(SCC)N=C(N)C2(C#N)C(c3ccc(F)cc3)C12C#N (centres undefined)	.	.	.	142*	.	.
